Only some compounds are listed: those with a hit (about 29% of all), similar ones and a draw of the others.
CYP2C9 inhib: human CYP2C9 inhibition | actives 20% (n = 96,000) | P11712 | AID 777 | inhibition, % at 5 µM | CYP2C9 Supersomes, luciferin-H conversion, luminescence;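 active = blocking of liver enzyme CYP2C9 beyond about 50% at 5 µM, limit read from the data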
Target sequence (P11712 whole entry, looked up): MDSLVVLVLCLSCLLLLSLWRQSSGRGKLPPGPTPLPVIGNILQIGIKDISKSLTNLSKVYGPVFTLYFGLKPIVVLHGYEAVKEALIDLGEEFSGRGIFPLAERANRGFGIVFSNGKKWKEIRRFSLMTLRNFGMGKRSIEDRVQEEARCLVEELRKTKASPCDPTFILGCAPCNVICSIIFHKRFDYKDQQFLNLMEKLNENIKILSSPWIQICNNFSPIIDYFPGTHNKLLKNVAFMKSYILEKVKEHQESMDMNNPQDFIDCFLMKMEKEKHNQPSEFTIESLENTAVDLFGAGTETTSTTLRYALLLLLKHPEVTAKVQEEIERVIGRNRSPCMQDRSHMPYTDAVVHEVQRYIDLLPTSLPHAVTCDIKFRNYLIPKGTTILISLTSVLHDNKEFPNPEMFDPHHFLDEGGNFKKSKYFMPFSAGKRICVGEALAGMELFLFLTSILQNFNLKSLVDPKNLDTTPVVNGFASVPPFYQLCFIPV
E coli WT exp: E. coli BW25113 growth inhibition, expanded screen; OD600 absorbance; growth inhibition, % at 100 µM; actives 0.15% (n = 98,000); AID 710;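 active = growth inhibition above about 50% at one test dose, limit read from the data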;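 note: growth measured after 20 h incubation at 37 °C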
CYP2C9 act: activators of human CYP2C9; P11712; recombinant CYP2C9, luciferin-H conversion, luminescence; active compounds read high; factor 1 = untreated enzyme, 0 = blocked; activation factor at 5 µM; actives 1.4% (n = 96,000); AID 1024;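 active = activation factor of 2 or more for CYP2C9 at a 5 µM dose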
CYP2C19 inh: blocks human cytochrome P450 2C19; P33261; CYP2C19 Supersomes, luciferin-H EGE luminescence, 30 min; inhibition, % at 5 µM; actives 21% (n = 96,000);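 active = CYP2C19 inhibition above a set limit at 5 µM in the primary screen, cut at about 50% in these data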
tolC growth inh: E. coli tolC mutant growth inhibition; E. coli BW25113 tolC mutant growth, OD615; growth inhibition, % at 10 µM (by protocol); actives 2.2% (n = 65,000);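 active = growth inhibition at or above a cutoff equal to the mean over every tested compound plus 3 SD, cut at about 60% in these data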;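 note: growth measured after 20 h incubation at 37 °C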
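signal = optical density read at 615 nm | test system = E. coli ΔtolC::kan strain BW25113 | timing = 20 h compound exposure of bacteria at 37 °C | buffer or medium = LB medium plus 50 µg/mL kanamycin | compound dosing = 10 µM final, single dose | evaluation = % inhibition of E. coli growth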
CYP2C19 activ: activators of human cytochrome P450 2C19 | 96,000 tested, under 10 active | activation factor at 5 µM | recombinant CYP2C19, luciferin-H EGE luminescence; active compounds read high; 0 = fully inhibited enzyme, 1 = untreated enzyme;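 active = activation factor of at least 2 at 5 µM in the primary screen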
Large screens that a line does not name were inactive.

CCc1nnc(NC(=O)C2CCCN2C(=O)Nc2ccccc2OC)s1 (stereo not given)	none
CCOC(=O)C1CCN(C(=O)CN(C)S(=O)(=O)c2cc(C)ccc2OC)CC1	CYP2C9 inhib 54
CCCCn1c(SCC(=O)NCc2cccs2)nc2c1c(=O)n(C)c(=O)n2C	none
CC(=O)N(Cc1ccc(F)cc1)C1=C(NCCc2ccccc2)C(=O)c2ccccc2C1=O	CYP2C9 inhib 95.4, CYP2C19 inh 98.7 (no result: tolC growth inh)
Cc1c(CCC#N)c(N2CCN(C3CCCCC3)CC2)n2c(nc3ccccc32)c1C#N	none (no result: CYP2C9 inhib, E coli WT exp, CYP2C9 act, CYP2C19 inh, CYP2C19 activ)
COC(=O)c1cccc(NC(=O)CN2CCN(Cc3ccccc3)CC2)c1	CYP2C9 inhib 64, CYP2C19 inh 51
COC(=O)c1ccccc1NC(=O)COc1ccccc1	CYP2C19 inh 53
CC(=O)C1=C(C)Nc2ncnn2C1c1ccc(Cl)cc1 (stereo not given)	CYP2C9 inhib 59, CYP2C19 inh 64
CCC(CC)c1nnc(NC(=O)COc2ccc3c(C)cc(=O)oc3c2)s1	none (no result: tolC growth inh)
Cc1cc(C)n(-c2nncn2/N=C/c2ccccc2F)n1	none
COc1ccc(-c2n[nH]c(C)c2-c2ccc(Cl)cc2)c(O)c1OC	none
CC1(C)C(=O)N(OCc2ccccc2)C(C)(C)C(=O)N1OCc1ccccc1	CYP2C19 inh 57 (no result: tolC growth inh)
COCCn1cnc2c(c1=O)c1nc3ccccc3nc1n2/N=C/c1cccc(OC)c1OC	none (no result: CYP2C9 inhib, E coli WT exp, CYP2C9 act, CYP2C19 inh, CYP2C19 activ)
COC(=O)Nc1c(C(=O)OC)cc(OC)c(OC)c1OC	none
O=C(COc1ncnc2c(Cl)cc(Cl)cc12)NCCC1=CCCCC1	none (no result: tolC growth inh)
Cc1ccc(N2CCN(C(=O)CCc3nc4ccccc4[nH]3)CC2)c(C)c1	CYP2C9 inhib 72, CYP2C19 inh 84 (no result: tolC growth inh)
Cc1ccc(C(=O)CSc2n[nH]c(C)n2)cc1	CYP2C19 inh 52
Cc1ccc(-c2nc(C#N)c(N3CCCCC3)o2)cc1	none
CCC1(C)Cc2c(sc3nc(SC)n(Cc4ccccc4)c(=O)c23)CO1 (stereo not given)	CYP2C9 inhib 90 (no result: tolC growth inh)
Cc1noc(C)c1C(=O)Nc1nnc(-c2ccccc2)s1	none
CC(C)CCNc1ncnc2c1nnn2Cc1ccccc1Cl	CYP2C9 act 2.4
COc1ccc(C2c3c(ncn(CCN4CCOCC4)c3=N)Oc3ccc4ccccc4c32)cc1 (stereo not given)	CYP2C9 inhib 56, CYP2C19 inh 50 (no result: tolC growth inh)
CN1CCC(OC(=O)C23CCC(C)(C(=O)O2)C3(C)C)CC1 (stereo not given)	none
Cc1c(Br)c(=O)[nH]c(=O)n1COCc1ccccc1	none
CCc1ccc(/C=N/NC(=O)c2cc(C3CC3)nc3ccccc23)s1	CYP2C9 inhib 81 (no result: tolC growth inh)
COc1ccc(N2CCN(CC(=O)Nc3cc(C)on3)CC2)cc1	none
COc1ccc2c(c1)CCc1c(C(=O)NC3CCCCC3)noc1-2	none
CCCCNC(=O)c1onc(CSc2cc(C)ccc2C)c1C(=O)O	CYP2C9 inhib 77.8 (no result: tolC growth inh)
Cc1ccc(/C=N/Nc2cccc3cccnc23)c(O)c1	none (no result: tolC growth inh)
COCc1cc(C)nc(SCC(=O)c2ccc(O)c(O)c2)c1C#N	none
Cc1nn(Cc2c(F)c(F)c(F)c(F)c2F)c(C)c1NC(=O)c1c([N+](=O)[O-])cnn1C	none (no result: tolC growth inh)
O=C(COc1ccc(S(=O)(=O)N2CCc3ccccc32)cc1Cl)NCc1ccccn1	CYP2C9 inhib 94, CYP2C19 inh 94
CC(C)(C)NC(=O)CSc1nc(O)cc(=O)n1-c1ccccc1	none (no result: tolC growth inh)
O=C(Cc1ccccc1)N/N=C/c1ccccc1Cl	CYP2C19 inh 57 (no result: tolC growth inh)
COc1ccccc1OCCNC(=O)c1ccccc1C	none
Clc1ccc(Nc2ncnc3c2cnn3-c2ccccc2)cc1	none
OCC(O)C(O)C(O)C(O)C1NCCS1 (stereo not given)	none (no result: tolC growth inh)
CCOC(=O)c1c(C)nn(Cc2cccc(Cl)c2)c1N	CYP2C9 inhib 90
O=C(c1cc2ccccc2oc1=O)N1CCN(c2ccc(N3CCOCC3)nn2)CC1	none
CCC(c1nc2ccccc2c(=O)n1CCCn1ccnc1)N1C(=O)c2ccccc2C1=O (stereo not given)	CYP2C9 inhib 85, CYP2C19 inh 93
Cc1cccc(-c2noc(CN(C(=O)CCc3ccccc3)C(C)C)n2)c1	tolC growth inh 76.4
CSc1nc2ccccc2n1CC(=O)Nc1ccc(C)c(C)c1	none (no result: CYP2C9 inhib, E coli WT exp, CYP2C9 act, CYP2C19 inh, CYP2C19 activ)

Bioassay records: PubChem BioAssay, several laboratories
